Calls of active or inactive are those of the source. No cut-off for these calls is given here.
How the values were obtained:
[1] = molecular target: Glycogen synthase kinase-3 beta (Homo sapiens) (UniProt P49841); assay: Inhibition of GSK3-beta assessed as residual activity at 10 uM
Outline: (§1)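 Kinase panel screen run as a radioactive activity assay at single compound concentration. Score reported as percent activity remaining relative to DMSO controls (100%).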

[2] = molecular target: Proto-oncogene tyrosine-protein kinase Src (Homo sapiens) (UniProt P12931); assay: Inhibition of Src assessed as residual activity at 10 uM
Outline: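 Panel screen by radioactive kinase assay at a single inhibitor concentration. Score is the percent activity remaining relative to DMSO controls (100%).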

[3] = molecular target: Dual specificity mitogen-activated protein kinase kinase 1 (Homo sapiens) (UniProt Q02750); assay: Inhibition of MKK1 assessed as residual activity at 10 uM; outline: as §1
[4] = molecular target: Myosin light chain kinase, smooth muscle (Homo sapiens, UniProt Q15746); assay: Competitive inhibition of MLCK by Lineweaver-Burk plot analysis
Outline: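 Double-reciprocal (1/V vs 1/[ATP]) kinetics using the HTRF phosphorylation read-out with Ca2+/calmodulin. Conditions: 375 nM STK1 peptide substrate, ATP at 80, 110 and 140 µM, inhibitor at 0, 1, 5 and 10 µM. Reaction velocities plotted to determine the mode of inhibition.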

[5] = molecular target: Epidermal growth factor receptor (Homo sapiens, UniProt P00533); assay: Inhibition of EGFR by HTRF assay
[6] = molecular target: Calcium/calmodulin-dependent protein kinase type 1 (Homo sapiens) (UniProt Q14012); assay: Inhibition of CAMK1 assessed as residual activity at 10 uM; outline: as §1
[7] = Growth inhibition of human H23 cells assessed as ATP level after 96 hrs by CellTiter-Glo assay; type: functional; settings: NCI-H23, 96 h
Outline: (§2)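 NSCLC lines maintained as in earlier work and authenticated by mutational analysis and SNP arrays. Cells were plated in 384-well format and allowed 24 h before compound addition as 10 threefold serial dilutions (DMSO stocks). After 96 h, viability was read as cellular ATP by CellTiter-Glo. GI50 was fitted with an R package.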

NCI-H322M = assay: Growth inhibition of human NCI-H322M cells assessed as ATP level after 96 hrs by CellTiter-Glo assay; type: functional
[8] = Growth inhibition of human HCC364 cells assessed as ATP level after 96 hrs by CellTiter-Glo assay; type: functional; settings: HCC364, 96 h; outline: as §2
NCI-H28 = assay: Growth inhibition of human NCI-H28 cells assessed as ATP level after 96 hrs by CellTiter-Glo assay; type: functional; settings: NCI-H28, 96 h
EKVX = assay: Growth inhibition of human EKVX cells assessed as ATP level after 96 hrs by CellTiter-Glo assay; type: functional; outline: as §2
[9] = Growth inhibition of human HCC44 cells assessed as ATP level after 96 hrs by CellTiter-Glo assay; type: functional; settings: HCC44, 96 h; outline: as §2
SK-LU-1 = assay: Growth inhibition of human SKLU1 cells assessed as ATP level after 96 hrs by CellTiter-Glo assay; type: functional; settings: SK-LU-1, 96 h
NCI-H2122 = assay: Growth inhibition of human NCI-H2122 cells assessed as ATP level after 96 hrs by CellTiter-Glo assay; type: functional; settings: NCI-H2122, 96 h
[10] = Growth inhibition of human HCC4006 cells assessed as ATP level after 96 hrs by CellTiter-Glo assay; type: functional; settings: HCC4006, 96 h; outline: as §2
[11] = Growth inhibition of human HCC2450 cells assessed as ATP level after 96 hrs by CellTiter-Glo assay; type: functional; outline: as §2
NCI-H1755 = assay: Growth inhibition of human NCI-H1755 cells assessed as ATP level after 96 hrs by CellTiter-Glo assay; type: functional; settings: NCI-H1755, 96 h; outline: as §2
NCI-H1838 = assay: Growth inhibition of human NCI-H1838 cells assessed as ATP level after 96 hrs by CellTiter-Glo assay; type: functional; settings: NCI-H1838, 96 h
Outline: (§3)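 NSCLC lines maintained as previously described, authenticated by mutational analysis and SNP arrays. Cells seeded and incubated 24 h, then given compound (DMSO stocks) as 10 threefold serial dilutions. Viability read after 96 h as cellular ATP content (CellTiter-Glo). GI50 derived by curve fitting of half-maximal inhibition.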

NCI-H1395 = assay: Growth inhibition of human NCI-H1395 cells assessed as ATP level after 96 hrs by CellTiter-Glo assay; type: functional; settings: NCI-H1395, 96 h; outline: as §2
DV-90 = assay: Growth inhibition of human DV90 cells assessed as ATP level after 96 hrs by CellTiter-Glo assay; type: functional; settings: DV-90, 96 h; outline: as §2
[12] = Growth inhibition of human NCI-H2110 cells assessed as ATP level after 96 hrs by CellTiter-Glo assay; type: functional; settings: NCI-H2110, 96 h
NCI-H522 = assay: Growth inhibition of human NCI-H522 cells assessed as ATP level after 96 hrs by CellTiter-Glo assay; type: functional; settings: NCI-H522, 96 h
NCI-H1355 = assay: Growth inhibition of human NCI-H1355 cells assessed as ATP level after 96 hrs by CellTiter-Glo assay; type: functional; settings: NCI-H1355, 96 h; outline: as §2
A549 = assay: Growth inhibition of human A549 cells assessed as ATP level after 96 hrs by CellTiter-Glo assay; type: functional; settings: A549, 96 h; outline: as §2
[13] = Growth inhibition of human NCI-H322 cells assessed as ATP level after 96 hrs by CellTiter-Glo assay; type: functional; settings: NCI-H322, 96 h
NCI-H157 = assay: Growth inhibition of human NCI-H157 cells assessed as ATP level after 96 hrs by CellTiter-Glo assay; type: functional; settings: NCI-H157, 96 h; outline: as §2
[14] = Growth inhibition of human H3255 cells assessed as ATP level after 96 hrs by CellTiter-Glo assay; type: functional; settings: NCI-H3255, 96 h; outline: as §2
[15] = Growth inhibition of human LouNH91 cells assessed as ATP level after 96 hrs by CellTiter-Glo assay; type: functional; settings: LOU-NH91, 96 h; outline: as §2
[16] = Growth inhibition of human HCC1195 cells assessed as ATP level after 96 hrs by CellTiter-Glo assay; type: functional; outline: as §2
NCI-H1666 = assay: Growth inhibition of human NCI-H1666 cells assessed as ATP level after 96 hrs by CellTiter-Glo assay; type: functional; settings: NCI-H1666, 96 h; outline: as §2
NCI-H1734 = assay: Growth inhibition of human NCI-H1734 cells assessed as ATP level after 96 hrs by CellTiter-Glo assay; type: functional; settings: NCI-H1734, 96 h; outline: as §2
[17] = Growth inhibition of human HCC78 cells assessed as ATP level after 96 hrs by CellTiter-Glo assay; type: functional; settings: HCC78, 96 h; outline: as §2
PC-9 = assay: Growth inhibition of human PC9 cells assessed as ATP level after 96 hrs by CellTiter-Glo assay; type: functional; settings: PC-9, 96 h
[18] = Growth inhibition of human HCC193 cells assessed as ATP level after 96 hrs by CellTiter-Glo assay; type: functional; settings: HCC193, 96 h; outline: as §2
[19] = Growth inhibition of human NCI-H1819 cells assessed as ATP level after 96 hrs by CellTiter-Glo assay; type: functional; settings: NCI-H1819, 96 h; outline: as §3

Chain of Glycogen synthase kinase-3 beta (Homo sapiens) (P49841 whole entry, looked up): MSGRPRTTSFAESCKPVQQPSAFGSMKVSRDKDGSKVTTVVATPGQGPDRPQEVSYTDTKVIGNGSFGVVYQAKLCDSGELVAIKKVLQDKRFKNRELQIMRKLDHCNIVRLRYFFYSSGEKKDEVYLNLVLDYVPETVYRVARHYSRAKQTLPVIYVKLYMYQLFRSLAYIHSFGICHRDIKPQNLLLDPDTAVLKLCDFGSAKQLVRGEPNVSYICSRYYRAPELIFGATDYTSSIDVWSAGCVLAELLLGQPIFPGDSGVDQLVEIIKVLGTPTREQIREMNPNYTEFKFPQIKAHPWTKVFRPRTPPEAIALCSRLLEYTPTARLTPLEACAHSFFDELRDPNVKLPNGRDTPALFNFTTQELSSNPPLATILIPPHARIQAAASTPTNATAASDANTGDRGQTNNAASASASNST
Chain of Proto-oncogene tyrosine-protein kinase Src (Homo sapiens) (P12931 2-536 limits assumed): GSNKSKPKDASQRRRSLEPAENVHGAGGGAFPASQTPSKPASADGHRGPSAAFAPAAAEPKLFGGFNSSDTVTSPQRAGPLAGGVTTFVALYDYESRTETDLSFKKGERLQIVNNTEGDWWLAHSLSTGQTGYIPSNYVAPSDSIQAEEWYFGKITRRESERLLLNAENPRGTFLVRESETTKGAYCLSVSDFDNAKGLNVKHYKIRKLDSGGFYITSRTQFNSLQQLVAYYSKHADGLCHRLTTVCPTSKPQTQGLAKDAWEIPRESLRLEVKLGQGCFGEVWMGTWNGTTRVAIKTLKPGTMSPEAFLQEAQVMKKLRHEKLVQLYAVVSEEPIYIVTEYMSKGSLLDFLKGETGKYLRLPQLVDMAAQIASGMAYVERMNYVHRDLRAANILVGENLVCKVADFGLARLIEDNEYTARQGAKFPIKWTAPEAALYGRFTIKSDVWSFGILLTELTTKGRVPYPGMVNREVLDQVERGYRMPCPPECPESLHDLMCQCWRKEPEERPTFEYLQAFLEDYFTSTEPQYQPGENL
Chain of Calcium/calmodulin-dependent protein kinase type 1 (Homo sapiens) (Q14012 whole entry, looked up): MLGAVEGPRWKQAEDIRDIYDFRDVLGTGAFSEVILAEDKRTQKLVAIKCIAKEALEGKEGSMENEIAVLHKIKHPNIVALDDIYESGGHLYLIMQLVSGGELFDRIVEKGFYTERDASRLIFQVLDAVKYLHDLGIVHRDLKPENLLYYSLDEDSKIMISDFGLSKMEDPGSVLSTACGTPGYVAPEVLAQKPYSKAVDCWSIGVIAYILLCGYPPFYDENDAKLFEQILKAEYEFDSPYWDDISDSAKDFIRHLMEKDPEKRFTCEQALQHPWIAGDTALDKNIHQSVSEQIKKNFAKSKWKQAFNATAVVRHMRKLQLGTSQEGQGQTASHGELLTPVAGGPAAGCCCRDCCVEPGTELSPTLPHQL
Chain of Dual specificity mitogen-activated protein kinase kinase 1 (Homo sapiens) (Q02750 whole entry): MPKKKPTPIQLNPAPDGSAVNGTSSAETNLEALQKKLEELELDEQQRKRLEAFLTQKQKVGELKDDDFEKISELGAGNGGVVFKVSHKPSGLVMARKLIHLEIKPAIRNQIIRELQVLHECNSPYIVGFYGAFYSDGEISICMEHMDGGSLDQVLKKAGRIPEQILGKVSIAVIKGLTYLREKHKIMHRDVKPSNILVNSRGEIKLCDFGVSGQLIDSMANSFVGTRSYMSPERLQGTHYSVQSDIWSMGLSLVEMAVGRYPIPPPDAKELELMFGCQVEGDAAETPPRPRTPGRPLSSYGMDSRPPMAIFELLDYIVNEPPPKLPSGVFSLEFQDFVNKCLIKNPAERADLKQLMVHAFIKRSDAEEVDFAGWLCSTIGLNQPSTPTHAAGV
Chain of Epidermal growth factor receptor (P00533 whole entry): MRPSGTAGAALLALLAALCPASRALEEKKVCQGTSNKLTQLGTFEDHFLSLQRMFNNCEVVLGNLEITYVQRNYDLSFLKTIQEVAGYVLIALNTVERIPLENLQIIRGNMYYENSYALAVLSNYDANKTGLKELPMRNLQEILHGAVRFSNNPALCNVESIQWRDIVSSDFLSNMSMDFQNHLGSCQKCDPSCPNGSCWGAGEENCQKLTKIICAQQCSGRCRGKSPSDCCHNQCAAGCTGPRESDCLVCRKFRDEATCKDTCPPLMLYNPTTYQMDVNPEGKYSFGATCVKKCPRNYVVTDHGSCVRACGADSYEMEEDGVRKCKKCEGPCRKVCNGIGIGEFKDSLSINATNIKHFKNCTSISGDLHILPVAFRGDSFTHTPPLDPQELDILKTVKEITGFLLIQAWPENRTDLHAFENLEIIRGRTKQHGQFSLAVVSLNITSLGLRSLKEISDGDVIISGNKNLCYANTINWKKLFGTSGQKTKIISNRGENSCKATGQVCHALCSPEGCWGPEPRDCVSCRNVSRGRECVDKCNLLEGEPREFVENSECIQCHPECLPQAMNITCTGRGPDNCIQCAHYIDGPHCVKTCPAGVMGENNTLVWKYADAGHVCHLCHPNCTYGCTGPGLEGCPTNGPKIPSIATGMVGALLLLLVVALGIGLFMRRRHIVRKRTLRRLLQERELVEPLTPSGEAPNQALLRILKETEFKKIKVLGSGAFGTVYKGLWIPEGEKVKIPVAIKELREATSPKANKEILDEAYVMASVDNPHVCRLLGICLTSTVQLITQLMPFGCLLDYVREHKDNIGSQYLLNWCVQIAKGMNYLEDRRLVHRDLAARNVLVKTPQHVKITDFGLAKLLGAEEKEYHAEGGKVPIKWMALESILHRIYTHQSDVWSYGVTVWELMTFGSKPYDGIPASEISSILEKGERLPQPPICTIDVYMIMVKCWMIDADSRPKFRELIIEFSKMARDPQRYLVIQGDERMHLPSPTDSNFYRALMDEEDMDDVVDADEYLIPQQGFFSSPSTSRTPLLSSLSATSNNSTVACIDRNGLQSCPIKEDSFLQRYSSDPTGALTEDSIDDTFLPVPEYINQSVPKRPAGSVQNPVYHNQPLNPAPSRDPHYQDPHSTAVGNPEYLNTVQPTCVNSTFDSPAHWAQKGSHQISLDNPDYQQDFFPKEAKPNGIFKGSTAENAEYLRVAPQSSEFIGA
Chain of Myosin light chain kinase, smooth muscle (Q15746 whole entry): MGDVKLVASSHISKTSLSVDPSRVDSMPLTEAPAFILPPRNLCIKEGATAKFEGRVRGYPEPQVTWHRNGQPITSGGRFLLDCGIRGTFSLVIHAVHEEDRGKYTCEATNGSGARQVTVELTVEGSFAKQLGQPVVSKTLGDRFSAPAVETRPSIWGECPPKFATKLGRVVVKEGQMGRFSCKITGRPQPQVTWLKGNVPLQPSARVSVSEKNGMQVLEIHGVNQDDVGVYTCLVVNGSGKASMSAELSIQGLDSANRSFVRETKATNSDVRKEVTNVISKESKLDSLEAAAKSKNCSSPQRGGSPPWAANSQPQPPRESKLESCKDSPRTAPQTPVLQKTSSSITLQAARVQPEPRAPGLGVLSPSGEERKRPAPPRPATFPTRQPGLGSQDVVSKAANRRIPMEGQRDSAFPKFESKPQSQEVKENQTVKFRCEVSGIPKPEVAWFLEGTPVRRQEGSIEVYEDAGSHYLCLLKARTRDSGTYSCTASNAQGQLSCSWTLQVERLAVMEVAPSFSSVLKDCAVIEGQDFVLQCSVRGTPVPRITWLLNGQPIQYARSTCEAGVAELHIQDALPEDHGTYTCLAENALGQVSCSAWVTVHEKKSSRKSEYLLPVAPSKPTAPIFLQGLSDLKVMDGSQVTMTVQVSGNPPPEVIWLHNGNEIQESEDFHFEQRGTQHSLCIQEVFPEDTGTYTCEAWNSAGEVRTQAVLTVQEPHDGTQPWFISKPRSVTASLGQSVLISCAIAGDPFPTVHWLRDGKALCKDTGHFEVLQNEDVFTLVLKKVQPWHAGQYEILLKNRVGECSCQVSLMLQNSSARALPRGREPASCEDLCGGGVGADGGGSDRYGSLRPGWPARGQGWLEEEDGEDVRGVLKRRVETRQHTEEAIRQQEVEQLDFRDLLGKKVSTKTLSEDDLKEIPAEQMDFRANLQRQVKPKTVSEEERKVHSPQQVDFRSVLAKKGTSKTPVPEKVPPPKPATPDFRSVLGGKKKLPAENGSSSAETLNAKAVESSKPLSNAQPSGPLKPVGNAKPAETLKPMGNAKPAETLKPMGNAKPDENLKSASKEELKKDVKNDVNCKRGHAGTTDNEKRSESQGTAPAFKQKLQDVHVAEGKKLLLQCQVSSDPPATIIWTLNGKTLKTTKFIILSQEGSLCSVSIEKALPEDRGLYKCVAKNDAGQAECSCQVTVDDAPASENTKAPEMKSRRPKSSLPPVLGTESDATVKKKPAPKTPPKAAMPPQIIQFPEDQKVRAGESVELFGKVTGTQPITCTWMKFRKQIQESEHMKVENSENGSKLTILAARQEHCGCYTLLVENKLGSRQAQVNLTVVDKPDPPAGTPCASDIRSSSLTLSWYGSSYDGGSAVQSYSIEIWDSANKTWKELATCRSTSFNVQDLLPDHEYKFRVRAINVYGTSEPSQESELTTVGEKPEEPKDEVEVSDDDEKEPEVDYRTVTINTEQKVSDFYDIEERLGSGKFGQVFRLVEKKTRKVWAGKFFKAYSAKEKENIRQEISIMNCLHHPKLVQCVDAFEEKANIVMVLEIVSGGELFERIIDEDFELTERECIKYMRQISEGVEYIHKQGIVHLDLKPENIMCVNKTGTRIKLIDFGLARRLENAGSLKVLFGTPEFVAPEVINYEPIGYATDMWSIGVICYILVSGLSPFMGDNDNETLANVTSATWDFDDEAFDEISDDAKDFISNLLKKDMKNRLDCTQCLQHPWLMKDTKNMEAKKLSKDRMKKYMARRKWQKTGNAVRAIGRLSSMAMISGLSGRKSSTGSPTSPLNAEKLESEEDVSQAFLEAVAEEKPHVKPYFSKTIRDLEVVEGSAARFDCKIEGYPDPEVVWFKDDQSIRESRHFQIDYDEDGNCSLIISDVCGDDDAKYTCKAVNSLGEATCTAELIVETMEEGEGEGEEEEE

Q: What does the source list for `CN1CCN(CCC(=O)Nc2ccc3c(C#N)cnc(Nc4cccc(Br)c4)c3c2)CC1`?
A: Activity [1]: 100%; Activity [2]: 49%; Activity [3]: 79%; inhibition [4]: Active; IC50 [5]: 1.3 µM; Activity [6]: 14%

Q: Which Activity [1] does the source give for `CN(C)CCCC(=O)Nc1ccc2c(C#N)cnc(Nc3cccc(Br)c3)c2c1` here?
A: 100%

Q: And the Activity [2]?
A: 60%

Q: And the Activity [3]?
A: 100%

Q: What about the Activity [6] of the same compound?
A: 15%

Q: Which results are given for `CN(C)C/C=C/C(=O)Nc1ccc2c(C#N)cnc(Nc3cccc(Br)c3)c2c1`?
A: GI50 [7]: 29.9 µM; GI50 (NCI-H322M): 21.4 µM; Activity [1]: 78%; Activity [2]: 61%; GI50 [8]: 21.9 µM; GI50 (NCI-H28): 24.8 µM; Activity [3]: 47%; GI50 (EKVX): 14.5 µM; GI50 [9]: 23.7 µM; GI50 (SK-LU-1): 16.6 µM; GI50 (NCI-H2122): 18.8 µM; GI50 [10]: 13.3 µM; GI50 [11]: 22.9 µM; GI50 (NCI-H1755): 9.89 µM; GI50 (NCI-H1838): 18.2 µM; GI50 (NCI-H1395): 31.3 µM; GI50 (DV-90): 18.4 µM; GI50 [12]: 13.2 µM; GI50 (NCI-H522): 17.2 µM; GI50 (NCI-H1355): 22.9 µM; GI50 (A549): 40 µM; GI50 [13]: 24.8 µM; GI50 (NCI-H157): 12 µM; GI50 [14]: 4.32 µM; GI50 [15]: 15.7 µM; GI50 [16]: 17.6 µM; GI50 (NCI-H1666): 28.8 µM; IC50 [5]: 0.15 µM; GI50 (NCI-H1734): 24.3 µM; Activity [6]: 25%; GI50 [17]: 19.7 µM; GI50 (PC-9): 4.68 µM; GI50 [18]: 15.3 µM; GI50 [19]: 7.59 µM
